Data as given in ChEMBL document CHEMBL3784973, “A Parallel Synthesis Approach to the Identification of Novel Diheteroarylamide-Based Compounds Blocking HIV Replication: Potential Inhibitors of HIV-1 Pre-mRNA Alternative Splicing” (J Med Chem, 2016).
Activity calls are given as the source filed them. No cut-off for these calls is given here.

Key:
[1] = test system: Human immunodeficiency virus 1; assay: Antiviral activity against HIV1 NL4-3 infected in GFP-positive human CEM cells expressing CD4+,CXCR4 and CCR5 at 2 uM after 3 days by flow cytometric analysis; format: functional, organism-based; settings: CCRF-CEM
Procedure, shortened: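 Library screen of HIV-1 spread in CEM-GXR cells cocultured with 1% HIV-1NL4-3-infected (GFP+) cells. Cells were grown in RPMI-1640 with 10% FCS and penicillin-streptomycin, and selected with G418 and hygromycin B during propagation. Compound at final 2 μM in DMSO was added right after inoculation. Infection was read by flow cytometry of GFP.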

[2] = test system: Human immunodeficiency virus 1; assay: Antiviral activity against subtype A R5 tropic HIV1 97USSN54 infected in GFP-positive human CEM cells expressing CD4+,CXCR4 and CCR5 after 3 days; format: functional, organism-based; settings: Human immunodeficiency virus 1, 97USSN54, CCRF-CEM, 72 h
Procedure, shortened: (§1)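 Infected CEM-GXR GFP-reporter cells were exposed to increasing compound concentrations. GFP-positive cells were measured by flow cytometry 3 days after infection. EC50 came from nonlinear regression of the inhibition curves. Mean of three independent determinations.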

[3] = test system: Human immunodeficiency virus 1; assay: Antiviral activity against subtype B X4 tropic HIV1 3B infected in GFP-positive human CEM cells expressing CD4+,CXCR4 and CCR5 after 3 days; format: functional, organism-based; settings: Human immunodeficiency virus 1, 3B, CCRF-CEM, 72 h; procedure, shortened: as §1
[4] = Cytotoxicity against GFP-positive human CEM cells expressing CD4+,CXCR4 and CCR5 assessed as cell viability at 100 uM after 24 hrs by Guava viacount assay (reference value: 98%); format: cell-based, CCRF-CEM; settings: read-out: Activity
Procedure, shortened: (§2)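 For viability, CEM-GXR cells were incubated 24 h with compound at 0.5–100 μM. Guava ViaCount flow assay used DNA-binding dye permeability plus forward scatter to exclude nuclei and debris. Values are % viable cells (±SEM, three independent experiments), and CC50 is the concentration killing 50% of host cells.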

[5] = test system: Human immunodeficiency virus 1; assay: Antiviral activity against […]-resistance HIV1 E00443 harboring reverse transcriptase D67N/K70R/Y115F/Q151M/M184V/K219Q mutant infected in GFP-positive human CEM cells expressing CD4+,CXCR4 and CCR5 after 3 days; format: functional, organism-based; settings: Human immunodeficiency virus 1, E00443, CCRF-CEM, 72 h
[6] = test system: Human immunodeficiency virus 1; assay: Antiviral activity against PI-resistant HIV1 isolate 2948 harboring protease G48V/L90M mutant infected in GFP-positive human CEM cells expressing CD4+,CXCR4 and CCR5 after 3 days; format: functional, organism-based; settings: Human immunodeficiency virus 1, isolate 2948, CCRF-CEM, 72 h
[7] = test system: Human immunodeficiency virus 1; assay: Antiviral activity against INI-resistant HIV1 isolate 11845 harboring integrase G140S/Q148H mutant infected in GFP-positive human CEM cells expressing CD4+,CXCR4 and CCR5 after 3 days; format: functional, organism-based; settings: Human immunodeficiency virus 1, isolate 11845, CCRF-CEM, 72 h
[8] = test system: Human immunodeficiency virus 1; assay: Antiviral activity against maraviroc-resistant HIV1 BAL R5 harboring envelop V3 A19T/L20F/T22A/E25D/126V mutant infected in GFP-positive human CEM cells expressing CD4+,CXCR4 and CCR5 after 3 days; format: functional, organism-based; settings: ccrf-cem
[9] = Cytotoxicity against GFP-positive human CEM cells expressing CD4+,CXCR4 and CCR5 assessed as cell viability at 16 uM after 24 hrs by Guava viacount assay; format: cell-based, CCRF-CEM; settings: read-out: Activity
Procedure, shortened: (§3)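 Uninfected CEM-GXR cells were incubated 24 h with serial dilutions from 62.5 nM to 16 μM final. Viability was read by Guava ViaCount (dye permeability staining with forward scatter gating) as % viable cells. Three independent experiments.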

[10] = Cytotoxicity against GFP-positive human CEM cells expressing CD4+,CXCR4 and CCR5 assessed as cell viability at 8 uM after 24 hrs by Guava viacount assay; format: cell-based, CCRF-CEM; settings: read-out: Activity; procedure, shortened: as §3
[11] = Cytotoxicity against GFP-positive human CEM cells expressing CD4+,CXCR4 and CCR5 assessed as cell viability at 4 uM after 24 hrs by Guava viacount assay; format: cell-based, CCRF-CEM; settings: read-out: Activity; procedure, shortened: as §3
[12] = Cytotoxicity against GFP-positive human CEM cells expressing CD4+,CXCR4 and CCR5 assessed as cell viability at 1 uM after 24 hrs by Guava viacount assay; format: cell-based, CCRF-CEM; settings: read-out: Activity; procedure, shortened: as §3
[13] = Cytotoxicity against GFP-positive human CEM cells expressing CD4+,CXCR4 and CCR5 assessed as cell viability at after 24 hrs by Guava viacount assay; format: cell-based, CCRF-CEM; procedure, shortened: as §2
[14] = test system: Human immunodeficiency virus 1; assay: Antiviral activity against HIV1 3B infected in GFP-positive human CEM cells expressing CD4+,CXCR4 and CCR5 assessed as number of infected cells at 1 uM after 3 days; format: functional, CCRF-CEM
Procedure, shortened: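 CEM-GXR cells (CD4+ T-cell line, Tat-driven LTR-GFP reporter) infected by coculture with 1% HIV-1IIIB-infected cells. Serial dilutions 62.5 nM–16 μM added at inoculation. GFP-positive (infected) cells counted 3 days post-infection. Three independent experiments.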

[15] = Therapeutic index, ratio of CC50 for GFP-positive human CEM cells expressing CD4+,CXCR4 and CCR5 to EC50 for HIV1 3B infected in GFP-positive human CEM cells expressing CD4+,CXCR4 and CCR5; format: cell-based, CCRF-CEM; settings: read-out: TI
Procedure, shortened: (§4)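 Reporter CEM-GXR T cells (Tat-driven LTR-GFP cassette; RPMI-1640, 10% FCS, penicillin-streptomycin) were infected by coculture with 1% HIV-infected GFP-positive cells. Compound in DMSO was added after inoculation. Infected cells were counted by flow cytometry for GFP at day 3, and EC50 was taken from nonlinear regression. CC50 came from Guava ViaCount viability after 24 h at 0.5–100 μM. Index = CC50/EC50.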

[16] = Therapeutic index, ratio of CC50 for GFP-positive human CEM cells expressing CD4+,CXCR4 and CCR5 to EC50 for HIV1 97USSN54 infected in GFP-positive human CEM cells expressing CD4+,CXCR4 and CCR5; format: cell-based, CCRF-CEM; settings: read-out: TI; procedure, shortened: as §4
[17] = Therapeutic index, ratio of CC50 for GFP-positive human CEM cells expressing CD4+,CXCR4 and CCR5 to EC50 for […] HIV1 E00443 reverse transcriptase D67N/K70R/Y115F/Q151M/M184V/K219Q mutant infected in GFP-positive human CEM cells expressing CD4+,CXCR4 and CCR5; format: cell-based; settings: ccrf-cem, read-out: TI
[18] = Therapeutic index, ratio of CC50 for GFP-positive human CEM cells expressing CD4+,CXCR4 and CCR5 to EC50 for HIV1 isolate 2948 harboring protease G48V/L90M mutant infected in GFP-positive human CEM cells expressing CD4+,CXCR4 and CCR5; format: cell-based; settings: ccrf-cem, read-out: TI
[19] = Therapeutic index, ratio of CC50 for GFP-positive human CEM cells expressing CD4+,CXCR4 and CCR5 to EC50 for INI-resistant HIV1 isolate 11845 harboring integrase G140S/Q148H mutant infected in GFP-positive human CEM cells expressing CD4+,CXCR4 and CCR5; format: cell-based; settings: ccrf-cem, read-out: TI
[20] = Therapeutic index, ratio of CC50 for GFP-positive human CEM cells expressing CD4+,CXCR4 and CCR5 to EC50 for maraviroc-resistant HIV1 BAL R5 harboring envelop V3 A19T/L20F/T22A/E25D/126V mutant infected in GFP-positive human CEM cells expressing CD4+,CXCR4 and CCR5; format: cell-based; settings: ccrf-cem, read-out: TI

| Structure (SMILES) | antiviral activity call (active/inactive) [1] | EC50 [3] [nM] | viability at 24 h, 16 µM [9] [%] | viability at 24 h, 8 µM [10] [%] | viability at 24 h, 4 µM [11] [%] | viability at 24 h, 1 µM [12] [%] | Activity [14] [%] | other results |
| --- | --- | --- | --- | --- | --- | --- | --- | --- |
| Cn1ccc(=O)c(C(=O)Nc2nsc3ccc([N+](=O)[O-])cc23)c1 | Active | 600 | 78.7 | 80.9 | 81.5 | 89.6 | 18.4 | EC50 [2]: 900 nM; viability at 24 h, 100 µM [4]: 68.8%; EC50 [5]: 1300 nM; EC50 [6]: 1400 nM; EC50 [7]: 1500 nM; EC50 [8]: 900 nM; CC50 at 24 h [13]: > 100000 nM; selectivity ratio [15]: > 166; selectivity ratio [16]: > 111; selectivity ratio [17]: > 77; selectivity ratio [18]: > 71; selectivity ratio [19]: > 66; selectivity ratio [20]: > 111 |
| COCCOc1ccncc1C(=O)Nc1nsc2ccc([N+](=O)[O-])cc12 | Active |  |  |  |  |  |  |  |
| COc1cc(C(=O)Nc2nsc3ccc([N+](=O)[O-])cc23)ccn1 | Active |  |  |  |  |  |  |  |
| Nc1nc(=O)n([C@@H]2CS[C@H](CO)O2)cc1F [EMTRICITABINE] |  | 40 |  |  |  |  |  |  |
| Cc1c2ccnc(Cl)c2cc2c3cn(C)ccc-3nc12 |  |  | 11.9 | 19.9 | 33.2 | 85.5 | 17.7 |  |
| COCCOc1cc(=O)n(C)cc1C(=O)Nc1nsc2ccc([N+](=O)[O-])cc12 | Active |  |  |  |  |  |  |  |
